# Assay results as given in ChEMBL document CHEMBL3120102, “Structure-based design, synthesis and biological evaluation of novel anthra[1,2-d]imidazole-6,11-dione homologues as potential antitumor agents” (2013).
# Legend:
# MDA-MB-435 = assay: Cytotoxicity against human MDA-MB-435 cells assessed as cell growth at 10 uM after 48 hrs by SRB assay; assay type: functional; settings: MDA-MB-435, 48 h, read-out: Activity
# Summary of the method: (§1)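 First stage of the NCI 60 human tumour cell line screen: a single dose is tested against every line. Cell growth is read as cellular protein by sulforhodamine B colorimetry after 48 h of drug exposure, with reference to a time-zero control and to untreated plates.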
# HCC 2998 = assay: Cytotoxicity against human HCC2998 cells assessed as cell growth at 10 uM after 48 hrs by SRB assay; assay type: functional; settings: HCC 2998, 48 h, read-out: Activity
# CCRF-CEM = assay: Cytotoxicity against human CCRF-CEM cells assessed as cell growth at 10 uM after 48 hrs by SRB assay; assay type: functional; settings: read-out: Activity
# [1] = Cytotoxicity against human NCI-ADR-RES cells assessed as cell growth at 10 uM after 48 hrs by SRB assay; assay type: functional; settings: read-out: Activity; summary of the method: as §1
# [2] = Cytotoxicity against human OVCAR5 cells assessed as cell growth at 10 uM after 48 hrs by SRB assay; assay type: functional; settings: OVCAR-5, 48 h, read-out: Activity; summary of the method: as §1
# TK-10 = assay: Cytotoxicity against human TK10 cells assessed as cell growth at 10 uM after 48 hrs by SRB assay; assay type: functional; settings: TK-10, 48 h, read-out: Activity
# Summary of the method: (§2)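 First stage of the NCI 60 human tumour cell line screen, with each compound tested at a single dose of 10. Cellular protein measured by sulforhodamine B colorimetry after 48 h drug exposure. Growth is calculated against a time-zero cell control and against plates not exposed to drug.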
# SN12C = assay: Cytotoxicity against human SN12C cells assessed as cell growth at 10 uM after 48 hrs by SRB assay; assay type: functional; settings: read-out: Activity; summary of the method: as §1
# [3] = Cytotoxicity against human OVCAR4 cells assessed as cell growth at 10 uM after 48 hrs by SRB assay; assay type: functional; settings: OVCAR-4, 48 h, read-out: Activity; summary of the method: as §1
# [4] = Cytotoxicity against human H1299 cells assessed as cell viability at 100 uM after 48 hrs by MTT assay; assay type: functional; settings: NCI-H1299, 48 h, read-out: Activity
# Summary of the method: (§3)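 About 2×10³ H1299 cells per well were grown for 24 h at 37 °C in 5% CO2. Compound was dissolved in DMSO immediately before use, diluted in complete medium and left on cells for 48 h. MTT was then added for 4 h at 37 °C, followed by SDS/DMF lysis buffer for 16 h at 37 °C. Absorbance was read at 550 nm.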
# HCT-15 = assay: Cytotoxicity against human HCT15 cells assessed as cell growth at 10 uM after 48 hrs by SRB assay; assay type: functional; settings: HCT-15, 48 h, read-out: Activity
# [5] = Cytotoxicity against human UACC257 cells assessed as cell growth at 10 uM after 48 hrs by SRB assay; assay type: functional; settings: UACC-257, 48 h, read-out: Activity; summary of the method: as §2
# [6] = molecular target: Telomerase reverse transcriptase (Homo sapiens) (UniProt O14746); assay: Inhibition of human tert transcriptional activity assessed as SEAP activity at 1 uM after 24 hrs by SEAP reporter assay; parameters: scale not given: the % may be the effect or the level left
# Chain of Telomerase reverse transcriptase (Homo sapiens) (O14746 whole entry): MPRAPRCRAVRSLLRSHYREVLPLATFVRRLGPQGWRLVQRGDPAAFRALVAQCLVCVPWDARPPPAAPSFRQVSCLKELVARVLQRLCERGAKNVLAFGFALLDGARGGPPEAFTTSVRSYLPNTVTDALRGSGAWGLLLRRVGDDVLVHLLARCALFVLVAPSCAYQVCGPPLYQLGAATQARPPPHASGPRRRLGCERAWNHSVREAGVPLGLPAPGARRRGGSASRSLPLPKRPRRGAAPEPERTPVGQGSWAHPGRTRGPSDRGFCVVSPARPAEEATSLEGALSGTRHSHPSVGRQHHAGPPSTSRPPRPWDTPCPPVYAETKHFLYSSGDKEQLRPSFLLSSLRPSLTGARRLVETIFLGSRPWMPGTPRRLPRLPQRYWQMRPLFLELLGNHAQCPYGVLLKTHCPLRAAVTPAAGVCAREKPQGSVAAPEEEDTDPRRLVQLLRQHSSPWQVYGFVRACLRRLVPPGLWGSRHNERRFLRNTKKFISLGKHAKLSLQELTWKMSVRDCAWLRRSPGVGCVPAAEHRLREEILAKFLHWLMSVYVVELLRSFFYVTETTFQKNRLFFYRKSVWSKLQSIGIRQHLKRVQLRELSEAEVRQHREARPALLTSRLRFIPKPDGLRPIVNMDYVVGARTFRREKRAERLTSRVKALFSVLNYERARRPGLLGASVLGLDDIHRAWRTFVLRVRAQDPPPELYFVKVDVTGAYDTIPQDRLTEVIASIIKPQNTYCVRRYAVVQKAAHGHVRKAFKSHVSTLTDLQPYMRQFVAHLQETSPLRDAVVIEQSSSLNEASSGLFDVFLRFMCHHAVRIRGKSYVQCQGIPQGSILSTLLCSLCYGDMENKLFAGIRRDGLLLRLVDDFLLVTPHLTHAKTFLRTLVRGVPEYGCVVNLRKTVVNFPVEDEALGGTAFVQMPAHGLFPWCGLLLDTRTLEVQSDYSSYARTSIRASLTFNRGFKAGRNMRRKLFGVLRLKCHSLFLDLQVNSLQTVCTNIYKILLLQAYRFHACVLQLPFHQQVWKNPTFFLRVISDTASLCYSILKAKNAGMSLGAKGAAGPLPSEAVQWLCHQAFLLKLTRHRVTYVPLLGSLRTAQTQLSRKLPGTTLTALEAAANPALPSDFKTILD
# Summary of the method: (§4)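 Reporter assay for hTERT transcriptional activity using secreted alkaline phosphatase. About 2 × 10³ cells per well were grown for 24 h at 37 °C, then given fresh medium. Buffer was added to the medium: 2 M diethanolamine, 1 mM MgCl2 and 20 mM L-homoarginine. p-Nitrophenyl phosphate was added to 12 mM final. The rate of absorbance increase was read at 405 nm.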
# NCI-H322M = assay: Cytotoxicity against human NCI-H322M cells assessed as cell growth at 10 uM after 48 hrs by SRB assay; assay type: functional; settings: read-out: Activity; summary of the method: as §1
# SK-OV-3 = assay: Cytotoxicity against human SKOV3 cells assessed as cell growth at 10 uM after 48 hrs by SRB assay; assay type: functional; settings: SK-OV-3, 48 h, read-out: Activity; summary of the method: as §1
# A498 = assay: Cytotoxicity against human A498 cells assessed as cell growth at 10 uM after 48 hrs by SRB assay; assay type: functional; settings: A498, 48 h, read-out: Activity
# NCI-H460 = assay: Cytotoxicity against human NCI-H460 cells assessed as cell growth at 10 uM after 48 hrs by SRB assay; assay type: functional; settings: NCI-H460, 48 h, read-out: Activity; summary of the method: as §1
# [7] = Cytotoxicity against human H1299 cells assessed as cell viability at 10 uM after 48 hrs by MTT assay; assay type: functional; settings: NCI-H1299, 48 h, read-out: Activity; summary of the method: as §3
# SF-539 = assay: Cytotoxicity against human SF539 cells assessed as cell growth at 10 uM after 48 hrs by SRB assay; assay type: functional; settings: SF-539, 48 h, read-out: Activity; summary of the method: as §1
# PC-3 = assay: Cytotoxicity against human PC3 cells assessed as cell growth at 10 uM after 48 hrs by SRB assay; assay type: functional; settings: PC-3, 48 h, read-out: Activity; summary of the method: as §1
# COLO 205 = assay: Cytotoxicity against human COLO205 cells assessed as cell growth at 10 uM after 48 hrs by SRB assay; assay type: functional; settings: COLO 205, 48 h, read-out: Activity
# RXF 393 = assay: Cytotoxicity against human RXF393 cells assessed as cell growth at 10 uM after 48 hrs by SRB assay; assay type: functional; settings: RXF 393, 48 h, read-out: Activity; summary of the method: as §1
# T47D = assay: Cytotoxicity against human T47D cells assessed as cell growth at 10 uM after 48 hrs by SRB assay; assay type: functional; settings: read-out: Activity; summary of the method: as §2
# HCT-116 = assay: Cytotoxicity against human HCT116 cells assessed as growth inhibition after 48 hrs by SRB assay; assay type: functional; settings: for GI50 / LC50 / TGI: HCT-116, 48 h
# Summary of the method: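 NCI 60-cell-line five-dose screen at […]. Drug exposure was 48 h, followed by sulforhodamine B protein staining. GI50, TGI and LC50 were calculated against a time-zero control and untreated plates, with dose–response curves plotted from log10 concentration.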
# NCI-H522 = assay: Cytotoxicity against human NCI-H522 cells assessed as cell growth at 10 uM after 48 hrs by SRB assay; assay type: functional; settings: NCI-H522, 48 h, read-out: Activity; summary of the method: as §1
# SK-MEL-28 = assay: Cytotoxicity against human SK-MEL-28 cells assessed as cell growth at 10 uM after 48 hrs by SRB assay; assay type: functional; settings: SK-MEL-28, 48 h, read-out: Activity; summary of the method: as §1
# LOX IMVI = assay: Cytotoxicity against human LOXIMVI cells assessed as cell growth at 10 uM after 48 hrs by SRB assay; assay type: functional; settings: read-out: Activity
# Summary of the method: (§5)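 NCI 60-cell-line screen, first stage: compound at a single dose of […] (unit as printed) for 48 h. Cellular protein was measured by sulforhodamine B colorimetry. Growth was determined using a time-zero cell control and plates not exposed to drug.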
# HOP-92 = assay: Cytotoxicity against human HOP92 cells assessed as cell growth at 10 uM after 48 hrs by SRB assay; assay type: functional; settings: HOP-92, 48 h, read-out: Activity; summary of the method: as §5
# U-251 = assay: Cytotoxicity against human U251 cells assessed as cell growth at 10 uM after 48 hrs by SRB assay; assay type: functional; settings: U-251, 48 h, read-out: Activity; summary of the method: as §2
# [8] = molecular target: Telomerase reverse transcriptase (Homo sapiens) (UniProt O14746); assay: Inhibition of human tert transcriptional activity assessed as SEAP activity at 10 uM after 24 hrs by SEAP reporter assay; parameters: scale not given: the % may be the effect or the level left; summary of the method: as §4
Structure (SMILES),growth at 10 µM (MDA-MB-435) [%],growth at 10 µM (HCC 2998) [%],growth at 10 µM (CCRF-CEM) [%],growth at 10 µM [1] [%],growth at 10 µM [2] [%],growth at 10 µM (TK-10) [%],growth at 10 µM (SN12C) [%],growth at 10 µM [3] [%],viability at 100 µM [4] [%],growth at 10 µM (HCT-15) [%],growth at 10 µM [5] [%],Activity [6] [%],growth at 10 µM (NCI-H322M) [%],growth at 10 µM (SK-OV-3) [%],growth at 10 µM (A498) [%],growth at 10 µM (NCI-H460) [%],viability at 10 µM [7] [%],growth at 10 µM (SF-539) [%],growth at 10 µM (PC-3) [%],growth at 10 µM (COLO 205) [%],other results
CCCSc1nc2ccc3c(c2[nH]1)C(=O)c1ccccc1C3=O,77.4,81.9,70.8,50.2,99.7,35.5,80.4,42.2,12,67.7,86.3,103,76,38.9,57.3,68.1,78,24,66.8,103,growth at 10 µM (RXF 393): 20.1%; growth at 10 µM (T47D): 53.7%; growth inhibition (GI) (HCT-116): Dose-dependent effect; GI50 (HCT-116): 3.06 µM; LC50 (HCT-116): > 100 µM; TGI (HCT-116): > 100 µM; growth at 10 µM (NCI-H522): 72.4%; growth at 10 µM (SK-MEL-28): 92.6%; growth at 10 µM (LOX IMVI): 62.6%; growth at 10 µM (HOP-92): 17.2%; growth at 10 µM (U-251): 63%; Activity [8]: 94%
O=C1c2ccccc2C(=O)c2c1ccc1nc(SCCN3CCCC3)[nH]c21,66.5,71.5,-15.4,53.7,87.5,36.9,52.9,57.2,21,40.4,92.8,102,73.2,55.6,71.4,34.1,89,62.2,6.9,17.1,growth at 10 µM (RXF 393): 22.3%; growth at 10 µM (T47D): 83.1%; growth inhibition (GI) (HCT-116): Dose-dependent effect; GI50 (HCT-116): 1.64 µM; LC50 (HCT-116): 8.15 µM; TGI (HCT-116): 3.66 µM; growth at 10 µM (NCI-H522): 81.5%; growth at 10 µM (SK-MEL-28): 100%; growth at 10 µM (LOX IMVI): 11.9%; growth at 10 µM (HOP-92): 35.2%; growth at 10 µM (U-251): 69.1%; Activity [8]: 98%
